Activity calls are given as the source filed them. The rule behind the calls is not given here.
Tests used:
MIA PaCa-2 [1] = experiment: Induction of DNA damage in human MIA PaCa-2 cells assessed as decrease in UTP level at 25 nM in presence of Cu2+ incubated for 48 hrs by LC-MS/MS analysis; format: functional, cell-based
Procedure, shortened: (§1)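 Cells in DMEM or RPMI with 10% FBS, 37 °C, 5% CO2. Treated with 25 nM compound plus 20 μM Cu(II) for 48 h. Nucleotide pools quantified by LC-MS/MS with multiple reaction monitoring. Cells were in glucose-free DMEM with 10% dialyzed FBS and 11 mM [U-13C6]glucose for 48 h, and glucose-labeled pools were compared. Mean ± SD, n = 3, two-way ANOVA with Bonferroni correction.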

MIA PaCa-2 [2] = experiment: Induction of DNA damage in human MIA PaCa-2 cells assessed as increase in pH2A.X phosphorylation at 10 nM in presence of Cu2+ incubated for 48 hrs by immunoblot assay; format: functional, cell-based
Procedure, shortened: (§2)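 Treated with 10 nM compound plus 20 μM Cu(II). Lysed in RIPA buffer with protease and phosphatase inhibitors, then sonicated and centrifuged at 20 000g, 4 °C. Protein measured by micro BCA, and equal amounts run on bis-tris gels. Primary antibodies in 5% BSA/TBST; HRP-linked anti-rabbit or anti-mouse secondaries at 1:2500. Chemiluminescent detection on film; representative blot.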

MIA PaCa-2 [3] = experiment: Induction of DNA damage in human MIA PaCa-2 cells assessed as decrease in GTP level at 25 nM in presence of Cu2+ incubated for 48 hrs by LC-MS/MS analysis; format: functional, cell-based
Procedure, shortened: (§3)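 MIAPACA2 cells were given 25 nM compound plus 20 μM Cu(II) for 48 h in glucose-free DMEM with 10% dialyzed FBS and 11 mM [U-13C6]glucose. Nucleotide pools were quantified by LC-MS/MS with multiple reaction monitoring. Mean ± SD, n = 3, two-way ANOVA with Bonferroni correction.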

HPAF-II = experiment: Cytotoxicity against human HPAF-II cells assessed as reduction in cell viability in presence of Cu2+ incubated for 72 hrs by cell titer-glo luminescent cell viability assay; format: functional, cell-based
Procedure, shortened: (§4)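 Cells were grown in DMEM or RPMI with 10% FBS, without antibiotics, at 37 °C, 20% O2, 5% CO2. Adherent lines were seeded at 500 cells/well. Serially diluted compound was given with 20 μM Cu(II) (CuCl2) for 72 h; leukemia models received pre-formed 1:1 copper complex. ATP was read by CellTiter-Glo luminescence. IC50 is relative to DMSO-treated cells.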

MIA PaCa-2 [4] = experiment: Induction of apoptosis in human MIA PaCa-2 cells assessed as increase in early apoptotic cells at 25 nM in presence of ATRi incubated for 72 hrs by annexin V and propidium iodide staining based flow cytometry analysis relative to control; format: functional
Procedure, shortened: (§5)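 Cells given 25 nM compound with or without 20 μM Cu(II) and/or the ATR inhibitor VE-822 at 250 nM for 72 h. Stained with annexin V-FITC and propidium iodide, then analysed on a five-laser flow cytometer to score viable, early apoptotic, late apoptotic and necrotic fractions against vehicle.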

MIA PaCa-2 [5] = experiment: Induction of apoptosis in human MIA PaCa-2 cells assessed as increase in necrotic cells at 25 nM incubated for 72 hrs by annexin V and propidium iodide staining based flow cytometry analysis relative to control; format: functional; procedure, shortened: as §5
MIA PaCa-2 [6] = experiment: Induction of DNA damage in human MIA PaCa-2 cells assessed as decrease in CTP level at 25 nM in presence of Cu2+ incubated for 48 hrs by LC-MS/MS analysis; format: functional, cell-based; procedure, shortened: as §3
[7] = Cytotoxicity against human A13A cells assessed as reduction in cell viability in presence of Cu2+ incubated for 72 hrs by cell titer-glo luminescent cell viability assay; format: functional, cell-based; procedure, shortened: as §4
MIA PaCa-2 [8] = experiment: Induction of DNA damage in human MIA PaCa-2 cells assessed as decrease in rGTP level at 25 nM in presence of Cu2+ incubated for 48 hrs by LC-MS/MS analysis; format: functional, cell-based; procedure, shortened: as §1
MIA PaCa-2 [9] = experiment: Induction of DNA damage in human MIA PaCa-2 cells assessed as decrease in dGTP level at 25 nM in presence of Cu2+ incubated for 48 hrs by LC-MS/MS analysis; format: functional, cell-based; procedure, shortened: as §1
BXPC-3 = experiment: Cytotoxicity against human BXPC-3 cells assessed as reduction in cell viability in presence of Cu2+ incubated for 72 hrs by cell titer-glo luminescent cell viability assay; format: functional, cell-based; details: BXPC-3, 72 h; procedure, shortened: as §4
L3.6pl = experiment: Cytotoxicity against human L3.6pl cells assessed as reduction in cell viability in presence of Cu2+ incubated for 72 hrs by cell titer-glo luminescent cell viability assay; format: functional, cell-based; procedure, shortened: as §4
MIA PaCa-2 [10] = experiment: Induction of DNA damage in human MIA PaCa-2 cells assessed as increase in CHEK2 phosphorylation at 10 nM in presence of Cu2+ incubated for 48 hrs by immunoblot assay; format: functional, cell-based; procedure, shortened: as §2
PANC-1 = experiment: Cytotoxicity against human PANC-1 cells assessed as reduction in cell viability in presence of Cu2+ incubated for 72 hrs by cell titer-glo luminescent cell viability assay; format: functional, cell-based; details: PANC-1, 72 h; procedure, shortened: as §4
YAPC = experiment: Cytotoxicity against human YAPC cells assessed as reduction in cell viability in presence of Cu2+ incubated for 72 hrs by cell titer-glo luminescent cell viability assay; format: functional, cell-based; procedure, shortened: as §4
PANC-03-27 = experiment: Cytotoxicity against human PANC-03-27 cells assessed as reduction in cell viability in presence of Cu2+ incubated for 72 hrs by cell titer-glo luminescent cell viability assay; format: functional, cell-based; details: PANC-03-27, 72 h; procedure, shortened: as §4
MIA PaCa-2 [11] = experiment: Induction of apoptosis in human MIA PaCa-2 cells assessed as decrease in viable cells at 25 nM incubated for 72 hrs by annexin V and propidium iodide staining based flow cytometry analysis relative to control; format: functional; procedure, shortened: as §5
MIA PaCa-2 [12] = experiment: Induction of apoptosis in human MIA PaCa-2 cells assessed as reduction in viable cells at 25 nM in presence of Cu2+ incubated for 72 hrs by annexin V and propidium iodide staining based flow cytometry analysis relative to control; format: functional; procedure, shortened: as §5
MIA PaCa-2 [13] = experiment: Induction of apoptosis in human MIA PaCa-2 cells assessed as increase in necrotic cells at 25 nM in presence of Cu2+ incubated for 72 hrs by annexin V and propidium iodide staining based flow cytometry analysis relative to control; format: functional; procedure, shortened: as §5
MIA PaCa-2 [14] = experiment: Induction of ROS generation in human MIA PaCa-2 cells at 25 nM in presence of Cu2+ incubated for 24 hrs by CM-H2DCFDA staining based flow cytometry analysis; format: functional, cell-based
Procedure, shortened: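 Treated with 25 nM compound ± 20 μM Cu(II) for 24 h. Cells loaded with 5 μM CM-H2DCFDA for 30 min, spun at 450g for 4 min, and returned to medium containing compound and/or Cu(II) for 30 min. Then spun, resuspended in PBS and read by flow cytometry as mean fluorescence intensity. Mean ± SD, n = 2, Student t-test.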

143B = experiment: Cytotoxicity against human 143-BTK Rho0 cells assessed as reduction in cell viability at 25 to 100 nM incubated for 48 hrs by trypan blue assay; format: functional, cell-based; details: dose nM 25-100, time 48.0 hrs
Procedure, shortened: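 143 BTK parental (WT) and ρ0 cells were exposed to the indicated compound concentrations plus 20 μM Cu(II) for 48 h. Viable cells were counted by trypan blue staining on a Vi-Cell counter. Mean ± SD, n = 2, Student t-test.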

MIA PaCa-2 [15] = experiment: Induction of apoptosis in human MIA PaCa-2 cells assessed as increase in late apoptotic cells at 25 nM in presence of ATRi incubated for 72 hrs by annexin V and propidium iodide staining based flow cytometry analysis relative to control; format: functional; procedure, shortened: as §5

SMILES: CN(C)C(=S)NN=Cc1nccc2cc(F)ccc12
- Activity (MIA PaCa-2 [1]): inactive
- Activity (MIA PaCa-2 [2]): Active
- Activity (MIA PaCa-2 [3]): inactive
- IC50 (HPAF-II): 1 nM
- Activity (MIA PaCa-2 [4]): 9.11%
- Activity (MIA PaCa-2 [5]): 2.49%
- Activity (MIA PaCa-2 [6]): inactive
- IC50 [7]: 1 nM
- Activity (MIA PaCa-2 [8]): Active
- Activity (MIA PaCa-2 [9]): Active
- IC50 (BXPC-3): 1 nM
- IC50 (L3.6pl): 1 nM
- Activity (MIA PaCa-2 [10]): Active
- IC50 (PANC-1): 1 nM
- IC50 (YAPC): 1 nM
- IC50 (PANC-03-27): 1 nM
- Activity (MIA PaCa-2 [11]): 94.9%
- Activity (MIA PaCa-2 [12]): 77.5%
- Activity (MIA PaCa-2 [13]): 4.86%
- Activity (MIA PaCa-2 [14]): Active
- Activity (143B): inactive
- Activity (MIA PaCa-2 [15]): 18.8%
